Assay results taken from ChEMBL document CHEMBL2440064, “Synthesis and biological evaluation of 2-amino-5-aryl-3-benzylthiopyridine scaffold based potent c-Met inhibitors” (Bioorg Med Chem, 2013).
Blank lines part the entries; values can stand above or below the compound they belong to. Active and inactive are the calls of the source. No cut-off for these calls is given here.

Legend:
[1] = molecular target: T1, Hepatocyte growth factor receptor (Homo sapiens, UniProt P08581); assay: Inhibition of c-Met (unknown origin) using poly (Glu, Tyr) 4:1 as substrate after 60 mins by ELISA
[2] = molecular target: T1, Hepatocyte growth factor receptor; assay: Inhibition of c-Met (unknown origin) using poly (Glu, Tyr) 4:1 as substrate at 10 uM after 60 mins by ELISA
Summary of the method: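 ELISA on wells precoated with 20 µg/mL poly(Glu,Tyr)4:1. Purified kinase with 10 µmol/L ATP in 50 mM HEPES pH 7.4, 50 mM MgCl₂, 0.5 mM MnCl₂, 0.2 mM Na₃VO₄, 1 mM DTT; 1% DMSO vehicle. 60 min at 37°C. Phosphotyrosine detected with PY99 antibody, then HRP anti-mouse IgG and o-phenylenediamine/H₂O₂, A490. Inhibition = [1−(A490/A490 control)]×100%; IC50 from curves.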

SK-MEL-28 = assay: Antiproliferative activity against human SK-MEL-28 cells after 72 hrs; conditions: SK-MEL-28, 72 h
NIH3T3 = assay: Antitumor activity against mouse NIH/3T3 cells expressing TPR/Met allografted in mouse assessed as tumor growth inhibition at 50 mg/kg, po qd administered for 2 weeks measured twice per week relative to vehicle-treated control; assay type: functional; conditions: NIH3T3, 336 h, read-out: TGI
Summary of the method: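 Tumor fragments (1 mm³) implanted s.c. in right flank of nude mice by trocar. Randomized at 100–150 mm³ tumor volume. Dosed orally 7 days/week for 2 weeks; vehicle controls. Calipers twice weekly; TV = length×width²/2. Inhibition = 100%×{1−[(T day14−T day0)/(C day14−C day0)]}. n = 6/group, Student's t-test.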

NCI-H661 = assay: Antiproliferative activity against human NCI-H661 cells after 72 hrs; conditions: NCI-H661, 72 h
SK-OV-3 = assay: Antiproliferative activity against human SKOV3 cells after 72 hrs; conditions: SK-OV-3, 72 h
HCT-116 = assay: Antiproliferative activity against human HCT116 cells after 72 hrs; conditions: HCT-116, 72 h
[3] = Antiproliferative activity against human EBC1 cells after 72 hrs; conditions: EBC-1, 72 h
MDA-MB-231 = assay: Antiproliferative activity against human MDA-MB-231 cells after 72 hrs; conditions: MDA-MB-231, 72 h
SNU-5 = assay: Antiproliferative activity against human SNU5 cells after 72 hrs; conditions: SNU-5, 72 h
MKN-45 = assay: Antiproliferative activity against human MKN45 cells after 72 hrs; conditions: MKN-45, 72 h
NCI-H441 = assay: Antiproliferative activity against human NCI-H441 cells after 72 hrs; conditions: NCI-H441, 72 h
MCF7 = assay: Antiproliferative activity against human MCF7 cells after 72 hrs; conditions: MCF7, 72 h
[4] = molecular target: T1, Hepatocyte growth factor receptor; assay: Inhibition of c-Met in gefitinib-resistant human HCC827 cells assessed as inhibition of p44/42 phosphorylation at 0.5 uM after 2 hrs by Western blotting analysis; assay type: cell-based
Summary of the method: (§1)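 Cells grown to exponential phase, treated with compound 2 h at 37°C, lysed in 1× SDS sample buffer, resolved on 10% SDS-PAGE and transferred to nitrocellulose for immunoblotting.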

[5] = molecular target: T1, Hepatocyte growth factor receptor; assay: Inhibition of c-Met phosphorylation in gefitinib-resistant human HCC827 cells at 0.5 uM after 2 hrs by Western blotting analysis; assay type: cell-based; summary of the method: as §1
[6] = molecular target: T1, Hepatocyte growth factor receptor; assay: Inhibition of c-Met in gefitinib-resistant human HCC827 cells assessed as inhibition of AKT phosphorylation at 0.5 uM after 2 hrs by Western blotting analysis; assay type: cell-based; summary of the method: as §1

T1 sequence (P08581 whole entry): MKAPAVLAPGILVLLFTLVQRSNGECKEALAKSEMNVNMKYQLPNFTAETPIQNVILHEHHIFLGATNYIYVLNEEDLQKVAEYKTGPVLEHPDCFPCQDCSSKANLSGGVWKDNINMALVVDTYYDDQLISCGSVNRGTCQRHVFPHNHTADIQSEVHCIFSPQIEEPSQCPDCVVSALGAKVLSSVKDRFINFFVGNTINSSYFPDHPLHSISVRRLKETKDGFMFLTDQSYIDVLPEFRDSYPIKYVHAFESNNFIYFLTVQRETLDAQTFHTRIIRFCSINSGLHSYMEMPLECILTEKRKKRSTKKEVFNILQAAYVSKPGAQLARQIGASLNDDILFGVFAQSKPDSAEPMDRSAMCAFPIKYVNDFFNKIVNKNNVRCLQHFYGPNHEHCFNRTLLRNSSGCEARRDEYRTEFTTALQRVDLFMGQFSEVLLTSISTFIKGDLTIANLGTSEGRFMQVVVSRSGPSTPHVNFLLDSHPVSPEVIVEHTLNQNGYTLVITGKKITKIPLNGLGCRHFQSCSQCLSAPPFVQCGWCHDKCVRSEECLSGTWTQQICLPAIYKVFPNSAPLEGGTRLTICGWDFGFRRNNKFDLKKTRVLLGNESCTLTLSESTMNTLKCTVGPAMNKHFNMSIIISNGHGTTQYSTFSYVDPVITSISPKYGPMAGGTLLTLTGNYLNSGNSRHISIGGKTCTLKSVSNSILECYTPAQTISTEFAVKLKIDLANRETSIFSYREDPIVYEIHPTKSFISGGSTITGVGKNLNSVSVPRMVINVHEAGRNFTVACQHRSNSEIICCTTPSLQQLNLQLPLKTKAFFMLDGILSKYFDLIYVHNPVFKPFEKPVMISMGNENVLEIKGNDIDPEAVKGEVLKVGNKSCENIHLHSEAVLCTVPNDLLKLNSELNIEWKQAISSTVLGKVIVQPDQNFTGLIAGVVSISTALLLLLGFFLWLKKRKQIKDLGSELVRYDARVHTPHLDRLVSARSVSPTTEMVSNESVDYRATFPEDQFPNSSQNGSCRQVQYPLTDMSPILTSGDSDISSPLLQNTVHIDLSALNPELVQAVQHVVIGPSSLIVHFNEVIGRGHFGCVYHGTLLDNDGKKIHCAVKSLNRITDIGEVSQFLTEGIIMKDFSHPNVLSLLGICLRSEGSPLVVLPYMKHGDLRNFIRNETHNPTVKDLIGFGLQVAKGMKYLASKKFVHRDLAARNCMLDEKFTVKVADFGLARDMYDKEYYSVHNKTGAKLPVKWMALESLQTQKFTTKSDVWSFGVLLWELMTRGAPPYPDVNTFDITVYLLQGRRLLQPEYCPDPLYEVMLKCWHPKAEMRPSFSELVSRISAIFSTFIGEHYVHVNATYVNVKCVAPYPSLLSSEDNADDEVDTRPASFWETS

SMILES: CC(Sc1cc(-c2cnn(C3CCNCC3)c2)cnc1N)c1c(Cl)ccc(F)c1Cl (racemic)
IC50 [1]: 0.0164 µM

SMILES: CC(NS(=O)(=O)c1cc(-c2cnn(C3CCNCC3)c2)cnc1N)c1c(Cl)ccc(F)c1Cl (configuration not stated)
IC50 [2]: > 10 µM

SMILES: COc1cc2ncnc(Nc3ccc(F)c(Cl)c3)c2cc1OCCCN1CCOCC1
inhibition [4]: inactive | inhibition [5]: Active | inhibition [6]: inactive

Continued, in another order:

IC50 [1]: 0.171 µM
SMILES: C[C@H](Sc1cc(-c2cnn(C3CCNCC3)c2)cnc1N)c1c(Cl)ccc(F)c1Cl

IC50 (SK-MEL-28): 11 µM | IC50 (NCI-H661): 11.5 µM | IC50 (SK-OV-3): 12.8 µM | IC50 (HCT-116): 14.8 µM | IC50 (MDA-MB-231): 10.8 µM | IC50 (SNU-5): 0.016 µM | IC50 (MKN-45): 0.013 µM | IC50 (NCI-H441): 17.2 µM | IC50 (MCF7): 9.58 µM
SMILES: C[C@@H](Oc1cc(-c2cnn(C3CCNCC3)c2)cnc1N)c1c(Cl)ccc(F)c1Cl [CRIZOTINIB]
inhibition in vivo at 50 mg/kg (NIH3T3): 82.4% | IC50 [3]: 0.023 µM
